Bioassay records deposited in PubChem by several laboratories.
SENP7 inh: SENP7 protease inhibitors, primary screen, biochemical, luminescence, uHTS; recombinant SENP7, Z-RLRGG-aminoluciferin luminescence, 40 min; inhibition, % at 5 µM; 330,000 tested, 1.5% active; AID 434973, 2010; Sentrin-specific protease 7 (Homo sapiens), Q9BQF6;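 active = inhibition above about 50% at the single test dose, limit read from the data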;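 note: plate controls were DMSO with enzyme for no effect and no enzyme buffer wells for full effect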
SENP8 block-1: human SENP8 protease inhibitors, primary screen, biochemical, fluorescence, Nedd8 protein substrate, uHTS | Sentrin-specific protease 8 (Homo sapiens), Q96LD8 | recombinant SENP8 | inhibition, % at 20 µM | 360,000 tested, 0.64% active | AID 602440, 2012; in the data active = inhibition mostly above about 40%, no sharp cut-off; inactive = mostly below about 27%
Platelet DG rel: inhibitors of platelet dense granule secretion, primary screen, cell-based, MLPCN, human platelets; inhibition, %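 (compounds screened at 7.5 µM in platelet-rich plasma)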; human platelet-rich plasma, SFLLRN dense granule ATP release, luminescence; AID 1663, 2009; 300,000 tested, 0.22% active;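 active = mean replicate score, as percent of positive control, at or above 50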
SENP8 block-2: SENP8 protease inhibitors, primary screen, biochemical, luminescence. purified SENP8, Z-RLRGG-aminoluciferin cleavage. AID 2540, 2010. 330,000 tested, 1.2% active. inhibition, % at 10 µM; in the data active = inhibition above about 50%
SENP6 inh: SENP6 protease inhibitors, primary screen, biochemical, luminescence, uHTS. Sentrin-specific protease 6 (Homo sapiens), Q9GZR1. inhibition, % at 10 µM. 330,000 tested, 1.8% active. Recombinant SENP6 catalytic domain, aminoluciferin luminescence;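 active = inhibition above about 50% at the single tested dose, limit read from the data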;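 note: plate controls were DMSO wells with enzyme for no effect and DMSO wells lacking enzyme for full effect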
Target sequence (Q9GZR1 628-1112 limits assumed): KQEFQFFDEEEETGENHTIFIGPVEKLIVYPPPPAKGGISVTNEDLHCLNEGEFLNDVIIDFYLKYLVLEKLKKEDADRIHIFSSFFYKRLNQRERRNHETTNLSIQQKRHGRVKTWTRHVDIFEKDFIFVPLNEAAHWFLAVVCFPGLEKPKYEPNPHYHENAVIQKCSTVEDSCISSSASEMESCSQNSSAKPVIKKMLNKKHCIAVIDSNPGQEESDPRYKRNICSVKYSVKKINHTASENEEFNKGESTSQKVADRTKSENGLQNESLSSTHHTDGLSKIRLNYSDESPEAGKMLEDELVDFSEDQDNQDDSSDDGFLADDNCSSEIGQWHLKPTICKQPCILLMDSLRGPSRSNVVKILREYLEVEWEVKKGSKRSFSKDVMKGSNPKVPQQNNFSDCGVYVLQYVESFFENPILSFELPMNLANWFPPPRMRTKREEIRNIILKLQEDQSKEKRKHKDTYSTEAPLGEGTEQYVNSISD
SENP1 FRET inh: human SENP1 catalytic domain inhibitors, primary screen, biochemical, FRET, uHTS | recombinant SENP1 catalytic domain, CyPet-SUMO1-YPet FRET cleavage | inhibition, % at 10 µM | 360,000 tested, 0.21% active;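 active = inhibition at least 30% at 10 µM, raw YFP signal under a set limit, fluorescence ratio 0.5 to 1.5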;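 note: 0% = enzyme with DMSO and 100% = no enzyme wells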
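Compound: 10 µM single point, 0.5% DMSO; Test system: hSENP1 catalytic domain, recombinant; Timing: 50 min reaction at room temperature; Technique: FRET, CFP and YFP emission; Control set: no-enzyme wells low, DMSO-plus-enzyme wells high control.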
SENP8 confirm: SENP8 protease inhibitors, retest, confirmation, biochemical, luminescence, single concentration; shares compounds with SENP7 inh; Recombinant SENP8, Z-RLRGG-aminoluciferin luminescence, 60 min; inhibition, % at 12.5 µM; 6,200 tested, 40% active;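 active = mean inhibition across replicates above about 50%, limit read from the data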
SENP6 conf: SENP6 protease inhibitors, confirmation, biochemical, luminescence, single concentration | 6,200 tested, 58% active | AID 488915, 2010 | recombinant SENP6, Z-RLRGG-aminoluciferin luminescence | inhibition, % at 12.5 µM | shares compounds with SENP7 inh
SENP7 confirm: SENP7 protease inhibitors, retest, confirmation, biochemical, luminescence, single concentration. shares compounds with SENP7 inh. recombinant SENP7, Z-RLRGG-aminoluciferin luminescence, 40 min. inhibition, % at 12.5 µM. 6,200 tested, 69% active. AID 488917, 2010
Casp3 SENP sel: caspase-3 protease inhibitors, confirmation, selectivity assay for SENP inhibitor project, biochemical, single concentration. shares compounds with SENP7 inh. purified caspase-3, Z-DEVD-aminoluciferin luminescence, 60 min. inhibition, % at 12.5 µM. 6,200 tested, 60% active;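 active = mean inhibition above about 50%, limit read from the data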;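 note: plate controls were enzyme with DMSO for no effect and wells without caspase-3 for full effect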
Luc interf: luminescence interference (SENP counter-screen). shares compounds with SENP7 inh. Pre-incubated SENP8/Z-RLRGG-aminoluciferin, luciferase luminescence interference. inhibition, % at 12.5 µM. 6,200 tested, 39% active;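 active = mean inhibition above about 50% when retested at one dose, limit read from the data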;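 note: plate controls were DMSO wells with completed reaction for no effect and substrate without enzyme for full effect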
An asterisk follows results filed as active; i = inactive; / = not tested or not shown. In the library only some 2.6% were active in any assay of this set; here they are far more common.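 Rule for the calls, unless noted: active = mean inhibition above about 50% in the one-dose retest (limit read from the data); inactive = the rest.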

SMILES	SENP7 inh	SENP8 block-1	Platelet DG rel	SENP8 block-2	SENP6 inh	SENP1 FRET inh	SENP8 confirm	SENP6 conf	SENP7 confirm	Casp3 SENP sel	Luc interf
COc1ccc(OC(=O)c2ccc3nsnc3c2)cc1	59*	38	-4	20	42	5	1	0	48	16	-1
COc1ccccc1C(=O)CSc1nccn1C	1	7	1	-4	-10	-1	/	/	/	/	/
Clc1ccc2nc(N3CCCCC3)[nH]c2c1	52*	13	21	27	59*	-1	48	47	80*	72*	59*
CCN1C(=O)[C@H]2[C@H]3CN=C(SCC(=O)c4ccccc4)N3[C@@](CC)(C(=O)OC)[C@H]2C1=O	4	6	/	/	/	2	/	/	/	/	/
COC(=O)c1cc(S(=O)(=O)Nc2cccc(C)c2C)cn1C	2	20	19	2	0	3	/	/	/	/	/
Cc1ccc(N/C=C/C(=O)c2cccs2)cc1	93*	-163	52*	94*	93*	-37	79*	97*	101*	95*	70*
O=C(O)c1cc(O)c2c(c1)C(=O)c1cc(O)cc(O)c1C2=O	-6	3	4	28	52*	4	67*	60*	84*	23	72*
OC[C@@H](O)C(O)[C@@H](O)CO (stereo not given in full)	/	-4	/	/	/	3	/	/	/	/	/
c1ccc(-c2cn3c(n2)-c2ccccc2C3)cc1	97*	-42	28	96*	96*	-1	99*	100*	103*	99*	97*
Cc1cccn2c(=O)c(C=O)c(N3CCCCCC3)nc12	7	-31	-8	3	1	-2	/	/	/	/	/
COc1cc(/C=N/NC(N)=S)ccc1OCC(=O)Nc1ccc(C)c(C)c1	-8	-1	1	-2	3	2	/	/	/	/	/
O=C1/C(=C/c2ccco2)CCc2ccccc21	-1	-50	10	75*	87*	-35	97*	99*	102*	96*	94*
O=[N+]([O-])c1cccc(/C=N/Nc2nccnc2Cl)c1	93*	13	42	83*	94*	2	91*	91*	100*	97*	83*
Cc1ccsc1/C=N\NC(=O)c1ccc2c(c1)OCO2	50*	11	0	14	49	2	37	34	72*	74*	-1
Cc1ccc(C(=O)Nc2ccccc2C(=O)O)cc1S(=O)(=O)Nc1ccccc1	0	6	-1	33	62*	-3	55*	52*	73*	33	63*
Nc1nc(SCC(=O)N2CCCCCC2)[nH]c(=O)c1NC(=O)c1ccco1	-7	5	/	-9	-14	-1	/	/	/	/	/
Cc1cc(C)nc(N/N=C/c2cccc([N+](=O)[O-])c2)n1	0	20	11	5	-8	2	/	/	/	/	/
N/C(=N\OC(=O)c1ccccc1[N+](=O)[O-])c1ccccn1	61*	-2	30	42	54*	1	65*	61*	-7	86*	66*
COC(=O)c1sccc1NC(=O)Nc1ccccc1C	-1	0	/	2	10	0	/	/	/	/	/
COc1ccc(-c2csc(NC3OC(=O)c4c3ccc(OC)c4OC)n2)cc1OC (stereo not given)	-13	12	2	-14	-20	1	/	/	/	/	/
COc1ccc2cc(-c3cc(C(=O)O)c4ccccc4n3)ccc2c1	63*	i	30	54*	83*	-2	73*	72*	88*	81*	40
CN(C)S(=O)(=O)Oc1cccc(C(=O)Nc2cccc(Cl)c2)c1	89*	10	-1	76*	51*	1	85*	85*	97*	69*	75*
O=C(NC1CCC(Oc2ccc(C(=O)O)cc2)CC1)NC12CC3CC(CC(C3)C1)C2 (stereo not given)	9	13	/	33	20	0	/	/	/	/	/
CCC1C(=O)Nc2ccccc2N1C(=O)COc1ccccc1 (stereo not given)	2	6	-31	4	-16	-2	/	/	/	/	/
CCOc1ccc(NC(=O)c2ccccn2)cc1	92*	6	31	81*	91*	9	92*	92*	100*	96*	89*
SMILES	SENP7 inh	SENP8 block-1	Platelet DG rel	SENP8 block-2	SENP6 inh	SENP1 FRET inh	SENP8 confirm	SENP6 conf	SENP7 confirm	Casp3 SENP sel	Luc interf
COc1ccc2occ(C(=O)c3ccc(N)cc3)c2c1	53*	-38	0	48	40	-3	55*	54*	82*	44	65*
Cc1cccc(CSc2nc(N)c(C#N)c(-c3cccs3)c2C#N)c1	-2	-71	-3	2	1	-9	/	/	/	/	/
O=C(O)c1cc(NN=Nc2cccc(S(=O)(=O)O)c2)cc([N+](=O)[O-])c1	-9	20	3	-5	-12	0	/	/	/	/	/
CCOC(=O)N1CCN(S(=O)(=O)c2ccc(OC)c(Br)c2)CC1	7	20	5	-3	-5	0	/	/	/	/	/
COc1cc(/C=N/NC(N)=O)ccc1OCC(=O)Nc1ccc(C)c(C)c1	3	12	56*	-6	-13	4	/	/	/	/	/
CCCC(=O)Nc1nc2ccc(OCC)cc2s1	-15	-2	-7	-6	-11	-2	/	/	/	/	/
O=C(CN1C(=O)NC2(CCCCC2)C1=O)Nc1ccc2c(c1)OCCCO2	4	17	/	-7	2	1	/	/	/	/	/
CSc1ncccc1C(=O)OCC(=O)c1cc(C)n(C)c1C	37	1	/	37	54*	-2	14	46	82*	73*	45
